pEC50, pIC50: −log10 of the molar value. Calls of active or inactive are those of the source. No cut-off for these calls is given here.
Experiments:
PC-12 [1] = test: Cytoprotective activity against H2O2-induced cell death in rat PC12 cells assessed as increase in cell viability at 8 ug/ml preincubated 2 hrs before H2O2 challenge measured after 4 hrs by MTT assay relative to control; format: functional
Summary of the method: (§1)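 PC12 cells from Shanghai Institute of Cell Biology, grown at 37 °C in 5% CO2 in high-glucose DMEM with 10% heat-inactivated calf serum and penicillin/streptomycin. Cells seeded at 6×10^3/well and used 36 h later. Compound in DMSO diluted in medium, 2 h pretreatment, then 500 µM H2O2 (final) for 4 h. MTT (5 mg/mL) for 3 h, formazan dissolved in DMSO, read at 570 nm. Gain is %OD(drug)/OD(normal) minus %OD(DMSO)/OD(normal).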

PC-12 [2] = test: Cytoprotective activity against H2O2-induced cell death in rat PC12 cells assessed as increase in cell viability at 16 ug/ml preincubated 2 hrs before H2O2 challenge measured after 4 hrs by MTT assay relative to control; format: functional; summary of the method: as §1
PC-12 [3] = test: Cytoprotective activity against H2O2-induced cell death in rat PC12 cells assessed as increase in cell viability at 32 ug/ml preincubated 2 hrs before H2O2 challenge measured after 4 hrs by MTT assay relative to control; format: functional; summary of the method: as §1
[4] = molecular target: Xanthine dehydrogenase/oxidase (Rattus norvegicus) (UniProt P22985); test: Inhibition of xanthine oxidase assessed as formation of formazan after 2 hrs by spectrophotometry; parameters: concentration or dose not given beside the values
[5] = Antioxidant activity assessed as superoxide radical scavenging activity by spectrophotometry; format: functional
Summary of the method: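 Superoxide generated by NADH (78 μM), nitroblue tetrazolium (50 μM) and phenazine methosulfate (5 μM) in 16 mM Tris–HCl, pH 8.0, with compounds at various concentrations. Read at 560 nm after 5 min at room temperature. Blanks lack phenazine methosulfate; quercetin and vitamin C are references.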

[6] = system: Radical scavenging activity; test: Antioxidant activity assessed as DPPH free radical scavenging activity by spectrophotometry; format: functional
Summary of the method: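 DPPH (0.4 mg/mL) in methanol mixed with compounds (DMSO solutions) at various concentrations. Incubated 30 min at 37 °C, absorbance read at 517 nm. Methanolic DPPH alone serves as control; quercetin and vitamin C are the reference scavengers.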

Liver [7] = test: tissue or blood; conditions: Rattus norvegicus, 1 h
PC-12 [8] = test: Cytoprotective activity against H2O2-induced cell death in rat PC12 cells assessed as increase in cell viability preincubated 2 hrs before H2O2 challenge measured after 4 hrs by MTT assay; format: functional, cell-based
[9] = molecular target: Xanthine dehydrogenase/oxidase (Rattus norvegicus) (UniProt P22985); test: Inhibition of xanthine oxidase assessed as formation of formazan at 16 ug/ml after 2 hrs by spectrophotometry
Liver [10] = test: Antioxidant activity against FeSO4-induced lipid peroxidation in rat liver homogenate assessed as inhibition of malondialdehyde release at < 5 uM after 1 hr by thiobarbituric acid assay relative quercetin; format: functional, tissue-based
Summary of the method: (§2)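 Rat (Sprague-Dawley) liver homogenate in ice-cold PBS; peroxidation driven by FeSO4 (4 μM) plus vitamin C (50 μM). Compounds at 0.1–100 μM, 37 °C for 1 h in capped tubes. Then 20% TCA for 30 min at room temperature, followed by 0.1 M HCl and 1% TBA at 99 °C for 1 h. After centrifugation, MDA read at 532 nm. Quercetin is the standard; n = 3, means ± SD.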

Liver [11] = test: Antioxidant activity against FeSO4-induced lipid peroxidation in rat liver homogenate assessed as inhibition of malondialdehyde release at 6 to 100 uM after 1 hr by thiobarbituric acid assay relative quercetin; format: functional, tissue-based; summary of the method: as §2

Xanthine dehydrogenase/oxidase (Rattus norvegicus), sequence (P22985 whole entry, looked up): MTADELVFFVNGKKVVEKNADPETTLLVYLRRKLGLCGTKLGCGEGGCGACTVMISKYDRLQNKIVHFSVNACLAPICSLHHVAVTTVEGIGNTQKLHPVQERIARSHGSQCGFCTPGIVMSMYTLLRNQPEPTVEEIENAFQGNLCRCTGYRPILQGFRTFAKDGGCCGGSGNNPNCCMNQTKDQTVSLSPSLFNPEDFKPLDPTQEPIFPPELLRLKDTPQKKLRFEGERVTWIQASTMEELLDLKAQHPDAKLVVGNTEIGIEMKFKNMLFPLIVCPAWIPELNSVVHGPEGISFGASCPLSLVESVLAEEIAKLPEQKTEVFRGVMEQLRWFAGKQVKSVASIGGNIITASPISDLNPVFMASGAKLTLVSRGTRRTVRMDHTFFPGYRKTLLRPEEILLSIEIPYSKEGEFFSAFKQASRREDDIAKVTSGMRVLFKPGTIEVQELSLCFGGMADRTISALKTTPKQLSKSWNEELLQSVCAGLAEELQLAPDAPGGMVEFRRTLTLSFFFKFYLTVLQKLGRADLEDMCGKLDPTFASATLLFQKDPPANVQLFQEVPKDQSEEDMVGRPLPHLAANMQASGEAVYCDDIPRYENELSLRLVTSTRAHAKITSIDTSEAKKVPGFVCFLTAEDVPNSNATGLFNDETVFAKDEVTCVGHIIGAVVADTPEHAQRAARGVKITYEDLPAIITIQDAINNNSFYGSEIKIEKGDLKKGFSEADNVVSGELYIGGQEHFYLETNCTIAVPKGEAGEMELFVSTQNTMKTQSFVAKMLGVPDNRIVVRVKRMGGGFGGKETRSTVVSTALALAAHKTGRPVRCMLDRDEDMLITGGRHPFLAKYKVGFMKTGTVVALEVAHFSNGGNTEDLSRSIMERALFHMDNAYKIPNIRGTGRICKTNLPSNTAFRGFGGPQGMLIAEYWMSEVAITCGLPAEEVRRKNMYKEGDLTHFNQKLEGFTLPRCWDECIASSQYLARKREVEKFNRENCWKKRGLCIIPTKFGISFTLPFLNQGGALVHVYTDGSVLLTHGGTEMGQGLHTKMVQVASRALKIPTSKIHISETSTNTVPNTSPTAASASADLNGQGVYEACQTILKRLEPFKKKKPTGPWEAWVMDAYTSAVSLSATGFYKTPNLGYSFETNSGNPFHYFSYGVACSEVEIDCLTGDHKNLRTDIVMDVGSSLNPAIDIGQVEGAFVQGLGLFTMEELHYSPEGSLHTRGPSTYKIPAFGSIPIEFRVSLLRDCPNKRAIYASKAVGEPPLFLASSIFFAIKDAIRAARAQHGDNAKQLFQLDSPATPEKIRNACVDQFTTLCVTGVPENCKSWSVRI

## COc1ccc([C@@H]2Oc3cc(OC)c(OC)c(OC)c3C(=O)[C@@H]2O)cc1 (racemic)
PC-12 [1]
  Activity: 0.6%
PC-12 [2]
  Activity: 3.4%
PC-12 [3]
  Activity: 2.1%
[4]
  Activity: 24.9%

## COc1cc2c(c(OC)c1OC)C(=O)[C@H](O)[C@H](c1ccccc1O)O2 (racemic)
[5]
  pEC50: 3.78
[6]
  pEC50: 4.08
Liver [7]
  pIC50: 4.57

## COc1cc([C@@H]2Oc3cc(OC)c(OC)c(OC)c3C(=O)[C@@H]2O)cc(OC)c1O (racemic)
[5]
  pEC50: 4.26
[6]
  pEC50: 4.27
Liver [7]
  pIC50: 4.98

## COc1cc2c(c(OC)c1OC)C(=O)[C@H](O)[C@@H](c1ccc(O)c(O)c1)O2 (racemic)
[5]
  pEC50: 4.00
[6]
  pEC50: 5.14
PC-12 [1]
  Activity: 40.5%
PC-12 [2]
  Activity: 56.1%
PC-12 [3]
  Activity: 74.5%
PC-12 [8]
  pEC50: 4.48
Liver [7]
  pIC50: 4.98
[4]
  Activity: 58.9%
[9]
  pIC50: 4.01

## COc1cc([C@@H]2Oc3cc(OC)c(OC)c(OC)c3C(=O)[C@@H]2O)cc(OC)c1OC (racemic)
PC-12 [1]
  Activity: 2.1%
PC-12 [2]
  Activity: 9.2%
PC-12 [3]
  Activity: 15.1%
Liver [7]
  pIC50: 4.71
[4]
  Activity: 28.9%

## COc1ccc([C@H]2Oc3cc(OC)c(O)c(OC)c3C(=O)[C@@H]2O)cc1 (racemic)
[6]
  pEC50: 4.02
PC-12 [1]
  Activity: 19.5%
PC-12 [2]
  Activity: 37.2%
PC-12 [3]
  Activity: 53.6%
PC-12 [8]
  pEC50: 4.08
Liver [7]
  pIC50: 4.92
[4]
  Activity: 21.1%

## COc1cc2c(c(OC)c1O)C(=O)[C@H](O)[C@H](c1ccc3c(c1)OCO3)O2 (racemic)
[5]
  pEC50: 4.03
[6]
  pEC50: 4.74
PC-12 [1]
  Activity: 0.1%
PC-12 [2]
  Activity: 0.3%
PC-12 [3]
  Activity: 0.5%
Liver [7]
  pIC50: 5.19
[4]
  Activity: 12.5%

## COc1ccc([C@@H]2Oc3cc(OC)c(O)c(OC)c3C(=O)[C@@H]2O)cc1OC (racemic)
[5]
  pEC50: 4.30
[6]
  pEC50: 4.44
PC-12 [1]
  Activity: 2.9%
PC-12 [2]
  Activity: 19.8%
PC-12 [3]
  Activity: 22%
[4]
  Activity: 74.3%
[9]
  pIC50: 4.80

## COc1cc2c(c(OC)c1OC)C(=O)[C@H](O)[C@@H](c1ccc(O)cc1)O2 (racemic)
PC-12 [1]
  Activity: -1.4%
PC-12 [2]
  Activity: 5.1%
PC-12 [3]
  Activity: 17.1%
[4]
  Activity: 0.2%

## COc1cc2c(c(OC)c1OC)C(=O)[C@H](O)[C@H](c1ccc3c(c1)OCO3)O2 (racemic)
[5]
  pEC50: 4.10
PC-12 [1]
  Activity: 1.4%
PC-12 [2]
  Activity: 5.4%
PC-12 [3]
  Activity: 4.5%
[4]
  Activity: 0.8%

## COc1ccc([C@@H]2Oc3cc(OC)c(OC)c(OC)c3C(=O)[C@@H]2O)cc1OC (racemic)
PC-12 [1]
  Activity: -2.5%
PC-12 [2]
  Activity: 1.9%
PC-12 [3]
  Activity: 2.4%
Liver [7]
  pIC50: 4.54
[4]
  Activity: 46.6%

## COc1ccc([C@H]2Oc3cc(OC)c(OC)c(OC)c3C(=O)[C@@H]2O)cc1O (racemic)
[5]
  pEC50: 3.95
[6]
  pEC50: 3.91

## COc1cc2c(c(OC)c1O)C(=O)[C@H](O)[C@@H](c1ccc(O)cc1)O2 (racemic)
[6]
  pEC50: 4.45
PC-12 [1]
  Activity: -3.8%
PC-12 [2]
  Activity: 13.4%
PC-12 [3]
  Activity: 19.1%
[4]
  Activity: 19.8%

## COc1cc([C@@H]2Oc3cc(OC)c(O)c(OC)c3C(=O)[C@@H]2O)ccc1O (racemic)
[5]
  pEC50: 4.01
[6]
  pEC50: 4.37
PC-12 [1]
  Activity: -0.2%
PC-12 [2]
  Activity: 0.5%
PC-12 [3]
  Activity: 1.6%
Liver [7]
  pIC50: 5.72
[4]
  Activity: 15.4%

## COc1cc([C@H]2Oc3cc(OC)c(OC)c(OC)c3C(=O)[C@@H]2O)ccc1O (racemic)
Liver [10]
  Activity: inactive
[5]
  pEC50: 4.01
[6]
  pEC50: 4.56
Liver [11]
  Activity: Active
Liver [7]
  pIC50: 5.26

## O=C1O[C@H]([C@@H](O)CO)C(O)=C1O [ASCORBIC ACID]
[5]
  pEC50: 3.59
[6]
  pEC50: 3.81

## O=c1c(O)c(-c2ccc(O)c(O)c2)oc2cc(O)cc(O)c12 [QUERCETIN]
[5]
  pEC50: 4.39
[6]
  pEC50: 5.26
PC-12 [1]
  Activity: 28.9%
PC-12 [2]
  Activity: 42.6%
PC-12 [3]
  Activity: 61.7%
PC-12 [8]
  pEC50: 4.17
Liver [7]
  pIC50: 5.22

Reference: ChEMBL document CHEMBL1139238, “Preparation of two sets of 5,6,7-trioxygenated dihydroflavonol derivatives as free radical scavengers and neuronal cell protectors to oxidative damage” (Bioorg Med Chem, 2009)
